Test results reported in ChEMBL document CHEMBL4229380, “Arylureas derived from colchicine: Enhancement of colchicine oncogene downregulation activity” (Eur J Med Chem, 2018).

Experiments:
HT-29 [1] = experiment: Antiproliferative activity against human HT-29 cells after 2 days by MTT assay; assay type: functional, cell-based; conditions: HT-29, 48 h
In short: (§1)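 Cells (5×10^3 per well) in DMEM with 10% FBS, glucose, glutamine and antibiotics were exposed to serial dilutions (stocks in DMSO) for 2 days at 37 °C, 5% CO2. MTT was added for 3 h, formazan was dissolved in DMSO and absorbance read at 490 nm. Viability was taken as % of untreated cells. IC50 was read graphically from three independent experiments.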

HT-29 [2] = experiment: Effect on c-MYC gene expression in human HT-29 cells assessed as c-MYC level at 0.5 nM after 48 hrs by RT-qPCR analysis; assay type: functional
In short: (§2)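 HT-29 cells at 70–80% confluence were seeded at 1.5×10^5 per well and left 24 h, then treated 48 h, with DMSO as control. Total RNA was extracted and VEGF-A, c-Myc and hTERT were quantified by TaqMan qPCR, normalized to β-actin and to living cell number. Results are % expression versus control, at least three measurements.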

HT-29 [3] = experiment: Induction of apoptosis in human HT-29 cells assessed as necrotic cells at 0.5 nM after 48 hrs by Annexin V-FITC staining-based flow cytometric analysis (reference value: 2 +/- 6%); assay type: functional
HT-29 [4] = experiment: Induction of apoptosis in human HT-29 cells assessed as apoptotic cells at 0.5 nM after 48 hrs by Annexin V-FITC staining-based flow cytometric analysis (reference value: 13 +/- 3%); assay type: functional
HEK293 = experiment: Antiproliferative activity against human HEK293 cells after 2 days by MTT assay; assay type: cell-based; conditions: HEK293, 48 h; in short: as §1
MCF7 = experiment: Antiproliferative activity against human MCF7 cells after 2 days by MTT assay; assay type: functional, cell-based; conditions: MCF7, 48 h; in short: as §1
HT-29 [5] = experiment: Induction of apoptosis in human HT-29 cells assessed as viable cells at 0.5 nM after 48 hrs by Annexin V-FITC staining-based flow cytometric analysis (reference value: 82 +/- 1%); assay type: functional; conditions: HT-29, 48 h, read-out: Activity
HT-29 [6] = experiment: Effect on VEGFR2 protein expression in human HT-29 cells assessed as VEGFR2 level at 0.5 nM after 48 hrs by ELISA; assay type: functional
In short: (§3)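 HT-29 cells (1.5×10^5 per well, 24 h pre-culture) were treated 48 h and washed in PBS. They were lysed in Tris pH 7.4 buffer with detergents, phosphatase inhibitors, PMSF and protease inhibitors. Lysates were adjusted to 200 µg/mL protein (Bradford) and total c-Myc or VEGFR-2 was measured by sandwich ELISA kit. Values are % of DMSO control, ≥3 measurements.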

HT-29 [7] = experiment: Effect on VEGF protein expression in human HT-29 cells assessed as secreted VEGF level in culture media at 0.5 nM after 48 hrs by ELISA
HT-29 [8] = experiment: Effect on c-MYC protein expression in human HT-29 cells assessed as c-MYC level at 0.5 nM after 48 hrs by ELISA; assay type: functional; in short: as §3
HT-29 [9] = experiment: Effect on VEGF gene expression in human HT-29 cells assessed as VEGF level at 0.5 nM after 48 hrs by RT-qPCR analysis; assay type: functional; in short: as §2
HT-29 [10] = experiment: Effect on hTERT gene expression in human HT-29 cells assessed as hTERT level at 0.5 nM after 48 hrs by RT-qPCR analysis; assay type: functional; in short: as §2
HeLa = experiment: Antiproliferative activity against human HeLa cells after 2 days by MTT assay; assay type: functional, cell-based; conditions: 48 h; in short: as §1
HT-29 [11] = experiment: Induction of apoptosis in human HT-29 cells assessed as necrotic cells at 500 nM after 48 hrs by Annexin V-FITC staining-based flow cytometric analysis (reference value: 2 +/- 6%); assay type: functional
HT-29 [12] = experiment: Induction of apoptosis in human HT-29 cells assessed as apoptotic cells at 500 nM after 48 hrs by Annexin V-FITC staining-based flow cytometric analysis (reference value: 13 +/- 3%); assay type: functional
HT-29 [13] = experiment: Induction of apoptosis in human HT-29 cells assessed as viable cells at 500 nM after 48 hrs by Annexin V-FITC staining-based flow cytometric analysis (reference value: 82 +/- 1%); assay type: functional; conditions: HT-29, 48 h, read-out: Activity
HT-29 [14] = experiment: Induction of apoptosis in human HT-29 cells assessed as viable cells at 1000 nM after 48 hrs by Annexin V-FITC staining-based flow cytometric analysis (reference value: 82 +/- 1%); assay type: functional; conditions: HT-29, 48 h, read-out: Activity
HT-29 [15] = experiment: Induction of apoptosis in human HT-29 cells assessed as apoptotic cells at 1000 nM after 48 hrs by Annexin V-FITC staining-based flow cytometric analysis (reference value: 13 +/- 3%); assay type: functional
HT-29 [16] = experiment: Induction of apoptosis in human HT-29 cells assessed as necrotic cells at 1000 nM after 48 hrs by Annexin V-FITC staining-based flow cytometric analysis (reference value: 2 +/- 6%); assay type: functional

| SMILES | IC50 (HT-29 [1]) [nM] | Activity (HT-29 [2]) [%] | Activity (HT-29 [3]) [%] | Activity (HT-29 [4]) [%] | IC50 (HEK293) [nM] | IC50 (MCF7) [nM] | viability at 0.0005 µM (HT-29 [5]) [%] | Activity (HT-29 [6]) [%] | Activity (HT-29 [7]) [%] | Activity (HT-29 [8]) [%] | Activity (HT-29 [9]) [%] | Activity (HT-29 [10]) [%] | IC50 (HeLa) [nM] | Activity (HT-29 [11]) [%] | Activity (HT-29 [12]) [%] | viability at 0.5 µM (HT-29 [13]) [%] | viability at 1 µM (HT-29 [14]) [%] | Activity (HT-29 [15]) [%] | Activity (HT-29 [16]) [%] |
| --- | --- | --- | --- | --- | --- | --- | --- | --- | --- | --- | --- | --- | --- | --- | --- | --- | --- | --- | --- |
| COc1cc2c(c(OC)c1OC)-c1ccc(OC)c(=O)cc1[C@@H](NC(=O)Nc1ccccc1Cl)CC2 | 0.8 | 25 | 1 | 41 | 0.7 | 1.3 | 58 | 38 | 34 | 51 | 30 | 46 | 1.2 |  |  |  |  |  |  |
| CCc1cccc(CC)c1NC(=O)N[C@H]1CCc2cc(OC)c(OC)c(OC)c2-c2ccc(OC)c(=O)cc21 | 838 |  |  |  | 801 | 185 |  |  |  |  |  |  | 304 | 1 | 32 | 67 |  |  |  |
| COc1ccccc1NC(=O)N[C@H]1CCc2cc(OC)c(OC)c(OC)c2-c2ccc(OC)c(=O)cc21 | 1200 |  |  |  | 1200 | 1200 |  |  |  |  |  |  | 1400 |  |  |  | 55 | 44 | 1 |
